Assay results published in PMC4397581 (Nature chemical biology, 2015).

Tests used:
mouse neutrophils = experiment: Mouse NET assay; format: cell-based; conditions: 10 µM pre-treatment, ionomycin
In short: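 Mouse peripheral blood neutrophils were isolated by density centrifugation plus hypotonic lysis (>90% pure). They were settled 15 min on uncoated glass-bottom wells in RPMI/10 mM HEPES at 37 °C, given compound or vehicle for 20 min, then stimulated with 4 µM ionomycin for 2 h at 37 °C. Cells were fixed in 2% PFA overnight at 4 °C, permeabilised, blocked, and stained with anti-citrullinated H3 (0.3 µg/mL, overnight 4 °C), a fluorescent secondary and Hoechst 33342. Fluorescence microscopy was used for blinded scoring of H3Cit+ cells and spread NETs by nuclear morphology.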

human neutrophils = experiment: Human NET assay; format: cell-based; conditions: S. aureus, 5 bacteria per neutrophil, versus vehicle
In short: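 S. aureus was grown 20 h shaking in LB at 37 °C, washed in ice-cold PBS and added at 5× MOI for 3 h at 37 °C. Cells were fixed in 2% PFA and stained with Hoechst 33342. Confocal imaging was used, with algorithmic classification as lobulated, delobulated or diffused NETs, from 60 fields across 3 wells per treatment.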

PAD4 = PAD4 (Homo sapiens, UniProt Q9UM07); experiment: PAD4 FP binding assay; conditions: 10 nM GSK215, mean of replicates
PAD4, sequence (Q9UM07 whole entry): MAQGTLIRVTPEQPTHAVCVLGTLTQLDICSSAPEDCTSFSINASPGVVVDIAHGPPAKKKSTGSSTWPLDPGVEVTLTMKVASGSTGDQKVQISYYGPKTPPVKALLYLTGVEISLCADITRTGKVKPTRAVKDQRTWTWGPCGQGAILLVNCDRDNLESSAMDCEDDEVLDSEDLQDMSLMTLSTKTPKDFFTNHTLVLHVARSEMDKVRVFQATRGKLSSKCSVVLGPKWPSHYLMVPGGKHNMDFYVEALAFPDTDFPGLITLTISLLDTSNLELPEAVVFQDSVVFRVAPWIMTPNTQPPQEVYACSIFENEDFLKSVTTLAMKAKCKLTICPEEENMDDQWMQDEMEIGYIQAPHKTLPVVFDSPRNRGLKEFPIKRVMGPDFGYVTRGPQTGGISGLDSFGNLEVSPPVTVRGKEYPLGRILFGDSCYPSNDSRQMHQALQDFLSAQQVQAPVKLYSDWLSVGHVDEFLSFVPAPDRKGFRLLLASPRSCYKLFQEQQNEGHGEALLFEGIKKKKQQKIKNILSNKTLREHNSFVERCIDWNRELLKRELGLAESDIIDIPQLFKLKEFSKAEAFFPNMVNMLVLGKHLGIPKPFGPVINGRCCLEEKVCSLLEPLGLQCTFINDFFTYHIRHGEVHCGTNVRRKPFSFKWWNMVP

[1] = test system: histone deacetylases 1–11; experiment: Histone deacetylase selectivity; format: biochemical; conditions: for inhibition of histone deacetylases 1–11: at 100 µM; for Activation of HDACs: up to 100 µM
[2] = test system: panel of 50 unrelated proteins; experiment: Off-target panel

Row | Structure (SMILES) | Histone H3 citrullination (mouse neutrophils) | NET formation (mouse neutrophils) | Diffused NETs (human neutrophils) | IC50 (PAD4; PAD4 FP Binding Assay IC50, 0 mM Ca, 0 mM Ca) | IC50 (PAD4; PAD4 FP Binding Assay IC50, 2 mM Ca, 2 mM Ca) | inhibition of histone deacetylases 1–11 [1] | Activation of HDACs [1] | Off-target activity against a panel of 50 unrelated proteins [2]
1 | CCn1c(-c2nc3ccc(C(=O)N4CCCC(N)C4)cc3n2C)cc2ccccc21 (centres unmarked) [GSK106, (3-Aminopiperidin-1-yl)(2-(1-ethyl-1H–indol-2-yl)-1-methyl-1H-benzo[d]imidazol-6-yl)methanone] | ineffective | ineffective | ineffective |  |  |  |  | 
2 | CCn1c(-c2nc3cc(C(=O)N4CCC[C@@H](N)C4)cc(OC)c3n2C)cc2cccnc21 [GSK199, (R)-(3-Aminopiperidin-1-yl)(2-(1-ethyl-1H-pyrrolo[2,3-b]pyridin-2-yl)-7-methoxy-1-methyl-1H-benzo[d]imidazol-5-yl)methanone] | produced the same effect | produced the same effect | less marked inhibition | 200 nM | 1000 nM | < 50% | partial activation of HDACs 1 and 8 at high concentrations | negligible off-target activity
3 | COc1cc(C(=O)N2CC[C@@H](O)[C@@H](N)C2)cc2nc(-c3cc4ccccc4n3CC3CC3)n(C)c12 [GSK484, ((3S,4R)-3-Amino-4-hydroxypiperidin-1-yl)(2-(1-(cyclopropylmethyl)-1H-indol-2-yl)-7-methoxy-1-methyl-1H-benzo[d]imidazol-5-yl)methanone] | dramatically diminished | dramatically diminished | clear, statistically-significant reduction |  |  | < 50% | no activation across HDACs 1–11 | negligible off-target activity
